Reference: ChEMBL document CHEMBL2390869, “Evolution of novel tricyclic CRTh2 receptor antagonists from a (E)-2-cyano-3-(1H-indol-3-yl)acrylamide scaffold” (Bioorg Med Chem Lett, 2013)
pIC50: −log10 of the molar value. ≈ marks a conversion by molar mass, not a printed value.

What was measured:
[1] = biological target: T1, Prostaglandin D2 receptor 2 (Homo sapiens, UniProt Q9Y5Y4); test: Displacement of [3H]PGD2 from human CRTh2 receptor
T1 sequence (Q9Y5Y4 whole entry): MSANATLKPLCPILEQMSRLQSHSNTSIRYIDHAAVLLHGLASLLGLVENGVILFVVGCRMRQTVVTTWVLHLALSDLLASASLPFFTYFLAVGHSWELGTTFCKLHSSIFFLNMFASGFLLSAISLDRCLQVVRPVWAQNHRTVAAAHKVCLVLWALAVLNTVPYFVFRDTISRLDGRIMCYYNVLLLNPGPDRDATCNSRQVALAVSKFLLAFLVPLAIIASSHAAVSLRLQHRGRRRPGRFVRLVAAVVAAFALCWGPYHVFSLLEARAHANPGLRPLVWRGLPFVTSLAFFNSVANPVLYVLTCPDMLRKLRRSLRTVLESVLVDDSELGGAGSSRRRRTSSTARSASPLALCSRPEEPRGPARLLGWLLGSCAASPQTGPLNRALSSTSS
Method in brief: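 Human CRTh2 binding assay run in assay buffer. IC50 reported as the mean of at least three experiments.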

[2] = biological target: T1, Prostaglandin D2 receptor 2; test: Antagonist activity at PGD2-induced human CRTh2 receptor activation expressed in HEK293 cells assessed as intracellular Ca2+ liberation by FLIPR assay; assay type: functional, cell-based
Method in brief: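 HEK-293 cells stably expressing human CRTh2 were stimulated with PGD2. Antagonism of intracellular Ca2+ liberation was read by FLIPR. IC50 is the mean of at least three experiments.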

[3] = Oral bioavailability in Wistar rat at 10 mg/kg; assay type: ADME, organism-based; settings: in vivo
Method in brief: (§1)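 Single doses given to three male Wistar rats per route: 10 mg/kg orally and 1 mg/kg intravenously, as a solution in 20% propyleneglycol/80% buffer. Plasma PK parameters were derived. CL, terminal T1/2 and Vss come from the intravenous arm. AUC0–last comes from the oral arm.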

[4] = Solubility of the compound in buffer at pH 4; assay type: physicochemical
Method in brief: (§2)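 Solubility measured in buffered aqueous solution at pH 4 and pH 7, and in water, where the final pH of the aqueous solution was 4.6.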

Cytochrome P450 2C9 = Cytochrome P450 2C9 (Homo sapiens, UniProt P11712); test: Inhibition of CYP2C9 (unknown origin); assay type: ADME
Thromboxane A2 receptor = biological target: T2, Thromboxane A2 receptor (Homo sapiens, UniProt P21731); test: Antagonist activity at human TP2 receptor assessed as inhibition of U46619-induced Ca2+ mobilization by FLIPR assay; assay type: functional
T2 sequence (P21731 whole entry): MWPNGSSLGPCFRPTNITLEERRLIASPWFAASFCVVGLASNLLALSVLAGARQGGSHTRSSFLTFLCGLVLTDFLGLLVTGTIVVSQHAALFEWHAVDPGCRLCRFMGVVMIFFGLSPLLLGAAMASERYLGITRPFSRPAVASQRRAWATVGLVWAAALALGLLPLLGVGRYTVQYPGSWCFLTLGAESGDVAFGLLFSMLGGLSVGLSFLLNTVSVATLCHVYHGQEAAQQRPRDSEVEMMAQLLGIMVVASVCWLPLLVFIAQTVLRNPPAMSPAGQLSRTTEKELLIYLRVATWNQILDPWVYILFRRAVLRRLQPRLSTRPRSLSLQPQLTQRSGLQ
Method in brief: (§3)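 Antagonism measured as inhibition of agonist-induced Ca2+ mobilization by FLIPR: PGE2 as agonist for human EP1 and EP3, U46619 as agonist for human TP. Values are IC50.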

[5] = AUC (0 to last) in Wistar rat at 10 mg/kg, po; assay type: ADME, organism-based; design: time 0 - last, dose 10 mg/kg, route oral; settings: plasma; method in brief: as §1
[6] = Cmax in Wistar rat at 10 mg/kg, po and 1 mg/kg, iv; assay type: ADME, organism-based; settings: in vivo; method in brief: as §1
[7] = Solubility of the compound in buffer at pH 7; assay type: physicochemical; method in brief: as §2
[8] = Metabolic stability in rat plasma assessed as compound remaining after 4 hrs; assay type: ADME, cell-free; settings: read-out: Stability
Method in brief: (§4)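 Compound incubated in rat and human plasma for up to 4 h. Unchanged parent quantified by LC–MS, reported as % parent remaining at 4 h plus elimination half-life.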

[9] = biological target: Prostaglandin E2 receptor EP4 subtype (Homo sapiens, UniProt P35408); test: Inhibition of PGE2 binding to human EP4 receptor
[10] = biological target: T3, Prostaglandin E2 receptor EP1 subtype (Homo sapiens, UniProt P34995); test: Antagonist activity at human EP1 receptor assessed as inhibition of PGE2-induced Ca2+ mobilization by FLIPR assay; assay type: functional; method in brief: as §3
T3 sequence (P34995 whole entry): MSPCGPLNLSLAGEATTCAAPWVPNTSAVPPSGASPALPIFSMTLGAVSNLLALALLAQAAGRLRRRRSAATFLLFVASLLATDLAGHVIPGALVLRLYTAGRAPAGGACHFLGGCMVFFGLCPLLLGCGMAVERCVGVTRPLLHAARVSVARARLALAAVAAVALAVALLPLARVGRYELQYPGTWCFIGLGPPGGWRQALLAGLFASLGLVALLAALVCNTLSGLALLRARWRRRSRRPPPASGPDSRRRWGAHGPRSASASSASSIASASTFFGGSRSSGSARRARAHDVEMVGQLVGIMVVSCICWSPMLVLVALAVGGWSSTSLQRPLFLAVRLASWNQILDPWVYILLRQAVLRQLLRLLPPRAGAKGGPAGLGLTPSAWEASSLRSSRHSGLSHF

[11] = Stability in simulated intestinal fluid after 4 hrs by LC/MS analysis; assay type: physicochemical; settings: read-out: Stability
Method in brief: (§5)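 Compound incubated in simulated gastric fluid for 1 h or simulated intestinal fluid for 4 h. Unchanged parent recovered and measured by LC–MS, expressed as % parent.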

[12] = biological target: T4, Prostaglandin D2 receptor (Homo sapiens, UniProt Q13258); test: Inhibition of PGD2 binding to human DP1 receptor
T4 sequence (Q13258 whole entry): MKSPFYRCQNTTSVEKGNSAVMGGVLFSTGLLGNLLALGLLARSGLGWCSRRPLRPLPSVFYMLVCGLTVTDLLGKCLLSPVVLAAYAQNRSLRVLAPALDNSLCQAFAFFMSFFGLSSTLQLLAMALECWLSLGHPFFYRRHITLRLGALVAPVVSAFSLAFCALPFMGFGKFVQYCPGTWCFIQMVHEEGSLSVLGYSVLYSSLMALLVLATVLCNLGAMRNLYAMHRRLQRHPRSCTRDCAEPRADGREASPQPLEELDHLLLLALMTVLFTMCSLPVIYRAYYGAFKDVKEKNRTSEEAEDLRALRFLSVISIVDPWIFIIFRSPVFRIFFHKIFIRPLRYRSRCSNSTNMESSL

[13] = Metabolic stability in human plasma assessed as compound remaining after 4 hrs; assay type: ADME, cell-free; settings: read-out: Stability; method in brief: as §4
[14] = Clearance in Wistar rat at 10 mg/kg, po and 1 mg/kg, iv; assay type: ADME, organism-based; settings: in vivo; method in brief: as §1
[15] = Stability in simulated gastric fluid after 1hr by LC/MS analysis; assay type: physicochemical; settings: read-out: Stability; method in brief: as §5
[16] = biological target: Prostaglandin E2 receptor EP2 subtype (Homo sapiens, UniProt P43116); test: Inhibition of PGE2 binding to human EP2 receptor
[17] = Terminal half life in Wistar rat at 10 mg/kg, po and 1 mg/kg, iv; assay type: ADME, organism-based; settings: in vivo, read-out: beta t1/2 (converted); method in brief: as §1
[18] = biological target: T1, Prostaglandin D2 receptor 2; test: Displacement of [3H]PGD2 from human CRTh2 receptor in presence of human serum albumin
Method in brief: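 Human CRTh2 binding assay run with 0.5% human serum albumin added to the assay buffer to mimic binding to blood proteins. IC50 is reported as the mean of at least three experiments.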

[19] = Volume of distribution at steady state in Wistar rat at 10 mg/kg, po and 1 mg/kg, iv; assay type: ADME, organism-based; settings: in vivo, read-out: Vdss; method in brief: as §1
Cytochrome P450 3A4 = Cytochrome P450 3A4 (Homo sapiens, UniProt P08684); test: Inhibition of CYP3A4 (unknown origin); assay type: ADME
[20] = Aqueous solubility of the compound in water at pH 4.6; assay type: physicochemical; method in brief: as §2
Cytochrome P450 2D6 = Cytochrome P450 2D6 (Homo sapiens, UniProt P10635); test: Inhibition of CYP2D6 (unknown origin); assay type: ADME
[21] = biological target: T5, Prostaglandin E2 receptor EP3 subtype (Homo sapiens, UniProt P43115); test: Antagonist activity at human EP3 receptor assessed as inhibition of PGE2-induced Ca2+ mobilization by FLIPR assay; assay type: functional; method in brief: as §3
T5 sequence (P43115 whole entry): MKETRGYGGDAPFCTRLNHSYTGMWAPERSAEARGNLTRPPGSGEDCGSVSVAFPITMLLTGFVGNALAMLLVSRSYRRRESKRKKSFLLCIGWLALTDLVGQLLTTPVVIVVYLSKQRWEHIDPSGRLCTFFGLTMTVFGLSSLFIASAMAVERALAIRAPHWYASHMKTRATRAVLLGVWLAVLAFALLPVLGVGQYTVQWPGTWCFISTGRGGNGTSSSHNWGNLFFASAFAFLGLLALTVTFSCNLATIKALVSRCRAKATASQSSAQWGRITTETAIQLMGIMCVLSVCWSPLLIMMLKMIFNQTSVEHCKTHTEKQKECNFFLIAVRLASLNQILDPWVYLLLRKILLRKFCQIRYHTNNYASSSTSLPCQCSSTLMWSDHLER

Cytochrome P450 2D6, sequence (P10635 whole entry): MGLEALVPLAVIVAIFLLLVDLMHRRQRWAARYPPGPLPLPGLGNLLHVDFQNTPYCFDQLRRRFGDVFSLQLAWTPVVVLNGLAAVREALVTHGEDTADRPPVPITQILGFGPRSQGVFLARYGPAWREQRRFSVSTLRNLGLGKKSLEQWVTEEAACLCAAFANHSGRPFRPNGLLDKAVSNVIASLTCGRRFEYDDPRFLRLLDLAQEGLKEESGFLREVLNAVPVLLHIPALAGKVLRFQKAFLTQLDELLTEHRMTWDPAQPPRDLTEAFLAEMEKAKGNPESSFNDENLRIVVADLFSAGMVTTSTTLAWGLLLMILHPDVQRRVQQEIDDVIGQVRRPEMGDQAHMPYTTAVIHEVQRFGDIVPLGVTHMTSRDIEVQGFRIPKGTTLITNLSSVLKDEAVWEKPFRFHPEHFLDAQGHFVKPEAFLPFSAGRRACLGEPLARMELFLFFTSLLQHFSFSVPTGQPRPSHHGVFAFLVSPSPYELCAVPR
Cytochrome P450 3A4, sequence (P08684 whole entry): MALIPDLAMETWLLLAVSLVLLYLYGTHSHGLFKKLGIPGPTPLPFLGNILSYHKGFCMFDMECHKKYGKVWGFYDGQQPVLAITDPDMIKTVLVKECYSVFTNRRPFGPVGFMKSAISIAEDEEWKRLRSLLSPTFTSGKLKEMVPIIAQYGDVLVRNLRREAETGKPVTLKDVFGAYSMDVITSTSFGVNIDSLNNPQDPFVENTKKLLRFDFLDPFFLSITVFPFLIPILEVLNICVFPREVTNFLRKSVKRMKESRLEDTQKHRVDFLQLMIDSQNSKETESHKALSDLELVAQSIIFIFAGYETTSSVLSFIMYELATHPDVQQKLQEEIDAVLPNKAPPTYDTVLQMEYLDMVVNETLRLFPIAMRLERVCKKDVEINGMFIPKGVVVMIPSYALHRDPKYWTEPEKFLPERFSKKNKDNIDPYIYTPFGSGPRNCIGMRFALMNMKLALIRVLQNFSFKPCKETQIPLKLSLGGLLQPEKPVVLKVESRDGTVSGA
Prostaglandin E2 receptor EP4 subtype, sequence (P35408 whole entry): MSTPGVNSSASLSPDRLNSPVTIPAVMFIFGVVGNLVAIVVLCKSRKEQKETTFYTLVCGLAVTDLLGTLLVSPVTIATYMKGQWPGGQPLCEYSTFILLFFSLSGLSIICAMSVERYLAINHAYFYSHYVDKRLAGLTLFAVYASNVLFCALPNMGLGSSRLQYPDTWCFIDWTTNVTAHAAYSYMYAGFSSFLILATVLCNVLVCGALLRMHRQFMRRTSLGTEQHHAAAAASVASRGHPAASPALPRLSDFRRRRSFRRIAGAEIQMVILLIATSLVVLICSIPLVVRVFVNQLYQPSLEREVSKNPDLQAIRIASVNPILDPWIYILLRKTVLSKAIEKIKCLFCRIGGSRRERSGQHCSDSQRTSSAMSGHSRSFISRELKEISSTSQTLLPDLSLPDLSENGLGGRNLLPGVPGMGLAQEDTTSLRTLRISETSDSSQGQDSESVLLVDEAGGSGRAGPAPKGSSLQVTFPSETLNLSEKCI
Prostaglandin E2 receptor EP2 subtype, sequence (P43116 whole entry): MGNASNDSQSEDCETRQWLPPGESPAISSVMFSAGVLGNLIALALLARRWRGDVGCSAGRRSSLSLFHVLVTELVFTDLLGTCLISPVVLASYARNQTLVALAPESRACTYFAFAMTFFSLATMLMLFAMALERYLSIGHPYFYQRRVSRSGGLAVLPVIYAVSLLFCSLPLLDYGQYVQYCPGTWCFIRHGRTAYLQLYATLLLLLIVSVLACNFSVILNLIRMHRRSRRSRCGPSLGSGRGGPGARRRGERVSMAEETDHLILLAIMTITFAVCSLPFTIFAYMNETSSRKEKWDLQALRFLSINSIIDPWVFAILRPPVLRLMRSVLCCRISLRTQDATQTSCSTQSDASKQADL
Cytochrome P450 2C9, sequence (P11712 whole entry): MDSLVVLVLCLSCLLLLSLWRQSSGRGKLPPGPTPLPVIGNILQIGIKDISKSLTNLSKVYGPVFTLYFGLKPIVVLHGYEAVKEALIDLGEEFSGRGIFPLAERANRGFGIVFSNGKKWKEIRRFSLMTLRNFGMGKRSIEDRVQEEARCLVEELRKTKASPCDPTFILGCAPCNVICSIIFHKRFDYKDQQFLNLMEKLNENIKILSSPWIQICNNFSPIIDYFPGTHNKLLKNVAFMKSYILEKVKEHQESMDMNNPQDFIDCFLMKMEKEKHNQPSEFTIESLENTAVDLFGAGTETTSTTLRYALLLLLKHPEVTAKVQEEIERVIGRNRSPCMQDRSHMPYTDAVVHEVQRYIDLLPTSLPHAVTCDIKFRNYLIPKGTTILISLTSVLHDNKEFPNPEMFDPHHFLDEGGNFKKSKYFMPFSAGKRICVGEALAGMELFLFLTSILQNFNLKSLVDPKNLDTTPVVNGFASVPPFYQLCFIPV

CN(C(=O)/C(C#N)=C/c1cn(CC(=O)O)c2cccc(F)c12)c1ccccc1 showed a pIC50 [1] of 8.00.

In the case of N#C/C(=C\c1cn(CC(=O)O)c2ccccc12)C(=O)N(Cc1ccccc1)c1ccccc1, the pIC50 [1] was 7.52.

Molecule N#C/C(=C\c1cn(CC(=O)O)c2ccccc12)C(=O)Nc1ccccc1 has a pIC50 [1] of 6.37.

With N#C/C(=C\c1cn(CCC(=O)O)c2ccccc12)C(=O)Nc1ccccc1 the pIC50 [1] was 5.23.

Work on CN(C(=O)/C(C#N)=C/c1cn(CC(=O)O)c2cccc(Cl)c12)c1ccccc1 yielded a pIC50 [1] of 8.30.

For O=C(O)Cn1cc(/C=C(\Cl)C(=O)Nc2ccccc2)c2ccccc21, the pIC50 [1] was 6.25.

Cc1cccc2c(/C=C(\C#N)C(=O)N(C)c3ccccc3)cn(CC(=O)O)c12 showed a pIC50 [1] of 6.85.

Molecule Cc1cccc2c1c(/C=C(\C#N)C(=O)N(C)c1ccccc1)cn2CC(=O)O has a pIC50 [1] of 8.00.

Molecule N#C/C(=C\c1cn(CCCC(=O)O)c2ccccc12)C(=O)Nc1ccccc1 has a pIC50 [1] of 5.59.

With Cc1ccc2c(c1)c(/C=C(\C#N)C(=O)N(C)c1ccccc1)cn2CC(=O)O the pIC50 [1] was 8.15.

N#C/C(=C\c1cn(CC(=O)O)c2ccccc12)C(=O)Nc1cccc(Br)c1 gave a pIC50 [2] of 6.22 and a pIC50 [1] of 6.30.

Work on O=C(O)Cn1c2c(c3ccccc31)CC(C(=O)Nc1ccccc1)CC2 (racemic) yielded a pIC50 [1] of 6.84.

N#C/C(=C\c1cn(CC(=O)O)c2ccccc12)C(=O)N1CCc2ccccc21 showed a pIC50 [1] of 7.22.

With N#C/C(=C\c1cn(CC(=O)O)c2ccccc12)C(=O)N1Cc2ccccc2Cc2ccccc21 the pIC50 [1] was 8.15.

CN(C(=O)/C(C#N)=C/c1cn(CC(=O)O)c2ccccc12)c1ccccc1 gave a pIC50 [1] of 7.82.

Molecule CN(C(=O)/C(C#N)=C/c1cn(CC(=O)O)c2ccc(F)cc12)c1ccccc1 has a pIC50 [1] of 8.00.

O=C(O)Cn1c2c(c3ccccc31)CN(C(=O)c1ccccc1)CC2 showed a bioavailability [3] of 14%, a solubility [4] of 515 µg/mL (≈ 1540 µM) and a pIC50 (Cytochrome P450 2C9) of less than 4.82. The pIC50 (Thromboxane A2 receptor) was less than 4.60, the AUC(0-t) [5] was 6300 ng·h/mL and the Cmax [6] was 600 ng/mL. It also gave a solubility [7] of 810 µg/mL (≈ 2420 µM), a remaining at 4 h [8] of 90% and a pIC50 [9] of less than 5.00. For the same molecule, the pIC50 [10] was less than 5.00, the pIC50 [2] was 6.77 and the remaining at 4 h [11] was 100%. It also gave a pIC50 [12] of less than 5.00, a remaining at 4 h [13] of 90% and a clearance [14] of 4.6 mL/min/kg. The remaining at 1 h [15] was 100%, the pIC50 [16] was less than 5.00 and the half-life [17] was 2.3 h. For the same molecule, the pIC50 [18] was 7.82, the Vd [19] was 0.5 L/kg and the pIC50 (Cytochrome P450 3A4) was less than 4.30. It also gave a solubility [20] of 64 µg/mL (≈ 191 µM), a pIC50 [1] of 7.77 and a pIC50 (Cytochrome P450 2D6) of less than 4.30. It also gave a pIC50 [21] of less than 5.00.
